According to ChEMBL document CHEMBL3997801, “Design, Palladium-Catalyzed Synthesis, and Biological Investigation of 2-Substituted 3-Aroylquinolin-4(1H)-ones as Inhibitors of the Hedgehog Signaling Pathway” (J Med Chem, 2017):
Activity calls are given as the source filed them. No cut-off for these calls is given here.

How the values were obtained:
[1] = target: Protein smoothened (Mus musculus) (UniProt P56726); test: Antagonist activity at Smo in Ptch1-/- mouse MEF assessed as inhibition of Hh signaling pathway by measuring suppression of Gli1 mRNA expression at 5 uM after 48 hrs by qRT-PCR method
Chain of Protein smoothened (Mus musculus) (P56726 whole entry): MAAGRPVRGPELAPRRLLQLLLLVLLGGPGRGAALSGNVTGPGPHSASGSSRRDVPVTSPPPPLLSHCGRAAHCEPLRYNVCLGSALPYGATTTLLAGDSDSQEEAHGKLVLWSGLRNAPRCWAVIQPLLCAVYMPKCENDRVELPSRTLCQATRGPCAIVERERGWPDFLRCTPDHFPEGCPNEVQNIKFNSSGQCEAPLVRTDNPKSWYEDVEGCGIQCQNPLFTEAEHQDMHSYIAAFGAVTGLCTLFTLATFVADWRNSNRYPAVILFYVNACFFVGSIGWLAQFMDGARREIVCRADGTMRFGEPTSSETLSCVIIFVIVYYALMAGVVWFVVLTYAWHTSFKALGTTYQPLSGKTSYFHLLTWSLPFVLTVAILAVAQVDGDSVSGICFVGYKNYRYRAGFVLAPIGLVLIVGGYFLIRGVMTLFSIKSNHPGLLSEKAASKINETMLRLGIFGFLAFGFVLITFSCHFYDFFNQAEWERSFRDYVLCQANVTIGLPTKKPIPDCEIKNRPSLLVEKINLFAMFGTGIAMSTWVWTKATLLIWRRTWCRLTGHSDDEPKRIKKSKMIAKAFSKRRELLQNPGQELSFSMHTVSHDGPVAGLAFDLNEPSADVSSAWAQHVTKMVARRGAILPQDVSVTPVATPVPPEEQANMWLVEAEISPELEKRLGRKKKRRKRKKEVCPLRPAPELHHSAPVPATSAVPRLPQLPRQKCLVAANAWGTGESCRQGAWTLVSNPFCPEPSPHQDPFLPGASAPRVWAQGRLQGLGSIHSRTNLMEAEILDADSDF

[2] = target: Protein smoothened (Mus musculus) (UniProt P56726); test: Antagonist activity at Smo in Ptch1-/- mouse MEF assessed as inhibition of Hh signaling pathway by measuring suppression of Gli2 mRNA expression at 5 uM after 48 hrs by qRT-PCR method
[3] = target: Protein smoothened (Mus musculus) (UniProt P56726); test: Antagonist activity at Smo in Ptch1-/- mouse MEF assessed as inhibition of Hh signaling pathway by measuring suppression of Ptch1 mRNA expression at 5 uM after 48 hrs by qRT-PCR method
[4] = target: Protein smoothened (Mus musculus) (UniProt P56726); test: Antagonist activity at Smo in Ptch1-/- mouse MEF assessed as inhibition of Hh signaling pathway by measuring suppression of CycD1 mRNA expression at 5 uM after 48 hrs by qRT-PCR method
[5] = target: Protein smoothened (Mus musculus) (UniProt P56726); test: Antagonist activity at Smo in Ptch1-/- mouse MEF assessed as inhibition of Hh signaling pathway by measuring suppression of CycD2 mRNA expression at 5 uM after 48 hrs by qRT-PCR method
[6] = target: Protein smoothened (Mus musculus) (UniProt P56726); test: Antagonist activity at Smo in Ptch1-/- mouse MEF assessed as inhibition of Hh signaling pathway by measuring suppression of HIP1 mRNA expression at 5 uM after 48 hrs by qRT-PCR method
[7] = target: Protein smoothened (Mus musculus) (UniProt P56726); test: Antagonist activity at Smo in Ptch1-/- mouse MEF assessed as inhibition of Hh signaling pathway by measuring suppression of Igf2 mRNA expression at 5 uM after 48 hrs by qRT-PCR method
[8] = (§1) Inhibition of Bodipy-cyclopamine binding to mouse FLAG-tagged Smo D477G mutant expressed in HEK293 cells after 3 hrs by Hoechst staining based fluorescence assay; type: cell-based
Summary of the method: (§2)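 Cells transiently transfected with mouse Flag-tagged Smo WT or D477G were washed in PBS/0.5% FBS, fixed 10 min in 4% paraformaldehyde and permeabilized with 0.2% Triton X-100. They were then incubated 3 h at 37 °C with Bodipy-cyclopamine 5 nM plus compound, with Hoechst nuclear stain. Green signal was scored in 3–4 fields per coverslip (20×) as % of binding with BC alone.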

Mus musculus = species on record: Mus musculus; test: as §1; type: cell-based; summary of the method: as §2
Protein smoothened = Protein smoothened (Mus musculus, UniProt P56726); test: Inhibition of Bodipy-cyclopamine binding to mouse FLAG-tagged Smo expressed in HEK293 cells after 3 hrs by Hoechst staining based fluorescence assay; type: cell-based; summary of the method: as §2
Chain of Protein smoothened (P56726 whole entry): as above

[9] = target: Protein smoothened (Mus musculus) (UniProt P56726); test: Antagonist activity at Smo in […]-stimulated mouse granule cell progenitors assessed as inhibition of Hh signaling pathway-dependent cell proliferation by measuring suppression of Gli1 mRNA expression at 5 uM after 24 hrs by qRT-PCR method
[10] = target: Protein smoothened (Mus musculus) (UniProt P56726); test: Antagonist activity at Smo in […]-stimulated mouse granule cell progenitors assessed as inhibition of Hh signaling pathway-dependent cell proliferation by measuring suppression of Gli2 mRNA expression at 5 uM after 24 hrs by qRT-PCR method
[11] = target: Protein smoothened (Mus musculus) (UniProt P56726); test: Antagonist activity at Smo in […]-stimulated mouse granule cell progenitors assessed as inhibition of Hh signaling pathway-dependent cell proliferation by measuring suppression of Ptch1 mRNA expression at 5 uM after 24 hrs by qRT-PCR method
[12] = target: Protein smoothened (Mus musculus) (UniProt P56726); test: Antagonist activity at Smo in […]-stimulated mouse granule cell progenitors assessed as inhibition of Hh signaling pathway-dependent cell proliferation by measuring suppression of CycD1 mRNA expression at 5 uM after 24 hrs by qRT-PCR method
[13] = target: Protein smoothened (Mus musculus) (UniProt P56726); test: Antagonist activity at Smo in […]-stimulated mouse granule cell progenitors assessed as inhibition of Hh signaling pathway-dependent cell proliferation by measuring suppression of CycD2 mRNA expression at 5 uM after 24 hrs by qRT-PCR method
[14] = target: Protein smoothened (Mus musculus) (UniProt P56726); test: Antagonist activity at Smo in […]-stimulated mouse granule cell progenitors assessed as inhibition of Hh signaling pathway-dependent cell proliferation by measuring suppression of N-Myc mRNA expression at 5 uM after 24 hrs by qRT-PCR method
[15] = target: Protein smoothened (Mus musculus) (UniProt P56726); test: Antagonist activity at Smo in […]-stimulated mouse granule cell progenitors assessed as inhibition of Hh signaling pathway-dependent cell proliferation by measuring suppression of Gli1 protein expression at 5 uM after 24 hrs by Western blot method
[16] = target: Protein smoothened (Mus musculus) (UniProt P56726); test: Antagonist activity at Smo in […]-stimulated mouse granule cell progenitors assessed as inhibition of Hh signaling pathway-dependent cell proliferation by measuring suppression of NMyc protein expression at 5 uM after 24 hrs by Western blot method
[17] = target: Protein smoothened (Mus musculus) (UniProt P56726); test: Antagonist activity at Smo in […]-stimulated mouse granule cell progenitors assessed as inhibition of Hh signaling pathway-dependent cell proliferation by measuring suppression of CycD1 protein expression at 5 uM after 24 hrs by Western blot method
[18] = target: Protein smoothened (Mus musculus) (UniProt P56726); test: Antagonist activity at Smo in Ptch1+/- mouse medulloblastoma cells assessed as inhibition of Hh pathway dependent cell growth up to 72 hrs by trypan blue assay
Summary of the method: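 Primary MB cells freshly isolated from Ptch1± mouse tumours, used in short-term culture to keep Hh sensitivity; compound 10 μM or DMSO control; viable cells counted by trypan blue after 24, 48 and 72 h. Mean ± SD of three independent experiments.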

[19] = target: Protein smoothened (Mus musculus) (UniProt P56726); test: Antagonist activity at Smo in Ptch1+/- mouse medulloblastoma cells assessed as inhibition of Hh signaling pathway by measuring suppression of Gli1 mRNA expression at 10 uM after 24 hrs by qRT-PCR method
Summary of the method: (§3)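 Freshly isolated Ptch1± mouse MB cells in short-term culture, treated 24 h with compound (10 μM) or DMSO. mRNA measured by qRT-PCR against a calibrator (arbitrary units) and normalized to β2-microglobulin and HPRT. Mean ± SD of three independent experiments.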

[20] = target: Protein smoothened (Mus musculus) (UniProt P56726); test: Antagonist activity at Smo in Ptch1+/- mouse medulloblastoma cells assessed as inhibition of Hh signaling pathway by measuring suppression of Gli2 mRNA expression at 10 uM after 24 hrs by qRT-PCR method; summary of the method: as §3
[21] = target: Protein smoothened (Mus musculus) (UniProt P56726); test: Antagonist activity at Smo in Ptch1+/- mouse medulloblastoma cells assessed as inhibition of Hh signaling pathway by measuring suppression of Ptch1 mRNA expression at 10 uM after 24 hrs by qRT-PCR method; summary of the method: as §3
[22] = target: Protein smoothened (Mus musculus) (UniProt P56726); test: Antagonist activity at Smo in Ptch1+/- mouse medulloblastoma cells assessed as inhibition of Hh signaling pathway by measuring suppression of CycD1 mRNA expression at 10 uM after 24 hrs by qRT-PCR method; summary of the method: as §3
[23] = target: Protein smoothened (Mus musculus) (UniProt P56726); test: Antagonist activity at Smo in Ptch1+/- mouse medulloblastoma cells assessed as inhibition of Hh signaling pathway by measuring suppression of CycD2 mRNA expression at 10 uM after 24 hrs by qRT-PCR method; summary of the method: as §3
[24] = target: Protein smoothened (Mus musculus) (UniProt P56726); test: Antagonist activity at Smo in mouse ASZ001 cells assessed as inhibition of Hh pathway dependent cell growth up to 72 hrs by trypan blue assay; type: cell-based
Summary of the method: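 ASZ001 BCC cells grown in 154CF medium with 2% Chelex-chelated FBS and 0.05 mM CaCl2, treated with compound or DMSO control; viable cells counted by trypan blue after 24, 48 and 72 h.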

[25] = target: Protein smoothened (Mus musculus) (UniProt P56726); test: Antagonist activity at Smo in mouse ASZ001 cells assessed as inhibition of Hh signaling pathway by measuring suppression of Gli1 mRNA expression at 10 uM after 48 hrs by qRT-PCR method; type: cell-based
Summary of the method: (§4)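 ASZ001 BCC cells (154CF medium, 2% chelated FBS, 0.05 mM CaCl2), treated 48 h with compound or DMSO. Transcripts quantified by qRT-PCR relative to a calibrator, normalized to β2-microglobulin and HPRT.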

[26] = target: Protein smoothened (Mus musculus) (UniProt P56726); test: Antagonist activity at Smo in mouse ASZ001 cells assessed as inhibition of Hh signaling pathway by measuring suppression of Gli2 mRNA expression at 10 uM after 48 hrs by qRT-PCR method; type: cell-based; summary of the method: as §4
[27] = target: Protein smoothened (Mus musculus) (UniProt P56726); test: Antagonist activity at Smo in mouse ASZ001 cells assessed as inhibition of Hh signaling pathway by measuring suppression of Ptch1 mRNA expression at 10 uM after 48 hrs by qRT-PCR method; type: cell-based; summary of the method: as §4
[28] = target: Protein smoothened (Mus musculus) (UniProt P56726); test: Antagonist activity at Smo in mouse ASZ001 cells assessed as inhibition of Hh signaling pathway by measuring suppression of CycD1 mRNA expression at 10 uM after 48 hrs by qRT-PCR method; type: cell-based; summary of the method: as §4
[29] = target: Protein smoothened (Mus musculus) (UniProt P56726); test: Antagonist activity at Smo in mouse ASZ001 cells assessed as inhibition of Hh signaling pathway by measuring suppression of CycD2 mRNA expression at 10 uM after 48 hrs by qRT-PCR method; type: cell-based; summary of the method: as §4
[30] = target: Protein smoothened (Mus musculus) (UniProt P56726); test: Antagonist activity at Smo in mouse ASZ001 cells assessed as inhibition of Hh signaling pathway by measuring suppression of BMP2 mRNA expression at 10 uM after 48 hrs by qRT-PCR method; type: cell-based; summary of the method: as §4

inhibition [1] | inhibition [2] | inhibition [3] | inhibition [4] | inhibition [5] | inhibition [6] | inhibition [7] | IC50 [8] | IC50 (Protein smoothened) | inhibition [9] | inhibition [10] | inhibition [11] | inhibition [12] | inhibition [13] | inhibition [14] | inhibition [15] | inhibition [16] | inhibition [17] | growth inhibition (GI) [18] | SMILES | inhibition (Mus musculus) | also measured
Active | Active | Active | Active | Active | Active | Active | 12.4 µM | 13.8 µM | Active | Active | Active | Active | Active | Active | Active | Active | Active | Dose-dependent effect | COc1cccc(C(=O)c2c(-c3ccccc3)[nH]c3ccccc3c2=O)c1 | Dose-dependent effect | inhibition [19]: Active; inhibition [20]: Active; inhibition [21]: Active; inhibition [22]: Active; inhibition [23]: Active; growth inhibition (GI) [24]: Dose-dependent effect; inhibition [25]: Active; inhibition [26]: Active; inhibition [27]: Active; inhibition [28]: Active; inhibition [29]: Active; inhibition [30]: Active
Active | Active | Active | Active | Active | Active | Active | 29.4 µM | 24 µM | Active | Active | Active | Active | Active | Active | Active | Active | Active | Dose-dependent effect | O=C(c1ccccc1)c1c(-c2ccccc2)[nH]c2ccc(Br)cc2c1=O | Dose-dependent effect | inhibition [19]: Active; inhibition [20]: Active; inhibition [21]: Active; inhibition [22]: Active; inhibition [23]: Active; growth inhibition (GI) [24]: Dose-dependent effect; inhibition [25]: Active; inhibition [26]: Active; inhibition [27]: Active; inhibition [28]: Active; inhibition [29]: Active; inhibition [30]: Active
